Screening data deposited in PubChem BioAssay by Broad Institute.
esBAF inh = SWI/SNF esBAF complex inhibition; mouse ES cells, Bmi1-luciferase knock-in reporter, 24 h; 100% = twice the neutral-well signal; reporter increase, % at 12.5 µM; hit rate 2% among 350,000; AID 602393; in the data active means activation above about 40%; inconclusive means no clear call, values can overlap the other calls;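 further: 0% = median of the plate's neutral control wells and 100% = double that signal; a rise in the Bmi1 reporter signal indicates esBAF inhibition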
Xi reactivation = X-chromosome reactivation activator | activation, % at 7.58 µM | XiGFP mouse fibroblasts, % GFP-positive cells imaging, 3 d; cells co-treated with 5-aza-dC sensitizer; scaled so ellipticine positive control = 100% | hit rate 0.055% among 360,000;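 active means mean normalized replicate activation at least 10% and every replicate at or above 10%; inconclusive means only one of the two criteria met; inactive means mean below 10% and not all replicates reach 10%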;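 further: 0% = median of on-plate neutral control wells and 100% = ellipticine 6 µM median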
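Material: XiGFP fibroblasts, SV40-immortalized. Buffer or medium: DMEM plus 5-aza-dC sensitizer. Compound: single concentration per compound, delivered by pin transfer. Times: 3 days compound exposure. Controls: ellipticine 6 µM.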
Vif inh = inhibitors of HIV Vif | HEK293T cells, Vif self-association by quenched fluorescence, imaging, 24 h | inhibition, % at 7.49 µM | hit rate 0.35% among 340,000 | AID 602346; in the data active means inhibition above about 50%, passing the limit was not always enough; inconclusive means no clear call, values can overlap the other calls; inactive means below about 31%
Wnt bcat act = activates Wnt/beta-catenin signaling in a reporter cell assay | activator, plate reader | hit rate 1.2% among 300,000 | AID 743398 | activation, % at 9.35 µM; in the data active means activation above about 30%, passing the limit was not always enough; inconclusive means no clear call, values can overlap the other calls;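 further: 0% = neutral control wells and 100% = positive control wells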
MITF TRPM1 HTS = activators of MITF-driven TRPM1 promoter activity in SK-MEL-5 cells. SK-MEL-5 TRPM1-promoter luciferase, 24 h; % of positive control, neutral wells = 0. activation, % at 12.5 µM. hit rate 0.75% among 300,000. AID 588334;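 active means mean activation of at least 80% with every replicate also reaching 80%; inconclusive means mean reaches 80% but some replicate falls short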;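 further: 0% = neutral control wells and 100% = parthenolide positive control wells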
Numbers without * were called inactive; ? = inconclusive; . = no result shown. This is a sample that favours compounds with a hit; in the whole collection about 2.6% have one here.

SMILES	esBAF inh	Xi reactivation	Vif inh	Wnt bcat act	MITF TRPM1 HTS
N=c1oc2cc(O)ccc2cc1C(=O)Nc1ccc(Cl)cc1	58*	0	-7	47*	54
Cc1ccc(C(=O)Nc2cccc(-c3ccc(N4CCOCC4)nn3)c2)cc1C	.	0	2	29	76
O=C(O)c1ccc(COc2ccc3ccccc3c2)o1	.	0	-2	51*	40
Nc1c(C(=O)Nc2ccccc2)nnn1-c1ccc2c(c1)OCCO2	-11	0	3	11	25
CCn1c(-c2ccc(C(C)(C)C)cc2)n[nH]c1=S	22	.	-16	.	-2
C[C@@H]1CN([C@@H](C)CO)C(=O)c2cc(NS(=O)(=O)c3ccccc3)ccc2O[C@H]1CN(C)Cc1ccncc1	-1	-1	.	.	.
CC(C)c1ccc(NC(=O)COc2ccccc2)cc1	79*	0	-1	-2	66
COc1ccccc1-c1ccc2c(c1)[C@@H]1[C@@H](CCN1S(=O)(=O)c1ccccc1F)[C@H](CO)N2	-1	0	.	.	.
Cc1cc(-c2onc(C)c2C(=O)Oc2ccc(Cl)cc2)no1	-11	0	9	-5	5
Cc1noc(C)c1S(=O)(=O)N(C)C[C@@H]1Oc2ccc(NC(=O)Nc3ccccc3)cc2CC(=O)N([C@@H](C)CO)C[C@@H]1C	11	-1	.	.	.
Cc1ccc(C(=O)NCCCc2ccccc2)s1	.	0	11	53*	87*
O=C(C[C@H]1C=C[C@H](NS(=O)(=O)c2ccccc2)[C@H](CO)O1)N1CCC(Cc2ccccc2)CC1	.	0	.	.	.
O=C(N[C@H]1C=C[C@H](CC(=O)N2CCOCC2)O[C@@H]1CO)c1cccc(F)c1	-6	1	.	.	.
CCCCn1c(SCC(=O)Nc2nnc(C(C)C)s2)nc2c1c(=O)n(C)c(=O)n2C	-20	.	52*	-15	-2
O=C(NCCc1ccccc1)[C@@H]1[C@@H](CO)[C@@H]2Cn3c(cccc3=O)[C@@H]2N1Cc1cccnc1	-3	0	.	.	.
O=c1[nH]c(N/N=C\c2ccc3c(c2)OCO3)nc2ccccc12	-2	0	-4	-2	52
Cc1occc1C(=O)N/N=C/c1ccc(-c2ccccc2)cc1	-7	0	-3	21	40
Cc1ccc(NC(=O)NC2CCCCCCC2)cc1	.	0	1	35*	64
CC(=O)c1c(C)[nH]c(C(=O)Nc2nc(-c3ccccc3)c(C)s2)c1C	.	0	1	.	111*
O=C(NC(=S)Nc1ccccc1F)c1ccc(Br)o1	49*	0	-9	0	34
C[C@@H]1CN([C@@H](C)CO)C(=O)c2cc(C3=CCCCC3)cnc2O[C@H]1CN(C)C(=O)c1cccnc1	10	-1	.	.	.
CC(C)(C)[S@@](=O)N1Cc2cc(C(=O)NCCc3ccncc3)nc(-c3cccc(-c4ccccc4)c3)c2[C@H]1CCO	.	0	.	.	.
CCCN1C[C@@H](C)[C@@H](OC)CN(C)C(=O)c2cc(NC(=O)NC3CCCCC3)ccc2OC[C@@H]1C	-1	0	.	.	.
Oc1ccccc1C1=Nc2nc3ccccc3n2C(c2ccccc2)C1 (configuration not stated)	49*	.	.	.	67
COc1ccc(NC(=O)N[C@H]2CC[C@H](CCNS(=O)(=O)c3cccc(Cl)c3)O[C@H]2CO)cc1	8	0	.	.	.
SMILES	esBAF inh	Xi reactivation	Vif inh	Wnt bcat act	MITF TRPM1 HTS
OC[C@H]1[C@@H](c2ccccc2)C2(CN(CCC(F)(F)F)C2)N1Cc1ccncc1	.	0	.	.	.
CCCCCCc1cc2cc(-c3nnc(-c4ccccc4OC)o3)c(=O)oc2cc1O	-1	.	70*	-4	5
C[C@H]1CN([C@@H](C)CO)S(=O)(=O)c2ccc(C#CC3(O)CCCC3)cc2O[C@@H]1CN(C)C(=O)Cc1ccccc1	2	1	.	.	.
CC(C)(C)NC(=O)Nc1ccc2nccnc2c1	52*	.	-8	.	59
COc1ccc(S(=O)(=O)Nc2ccc3c(c2)C(=O)N([C@H](C)CO)C[C@H](C)[C@@H](CN(C)Cc2ccc(C(=O)O)cc2)OCCCC[C@H](C)O3)cc1	3	-1	.	.	.
CCc1ccc(-c2nc(CCl)cs2)cc1	28	0	100*	8	24
Cc1ccc(C)n1-c1ccc(-c2ccn[nH]2)cc1	1	0	5	2	8
C[C@@H]1CCCCO[C@@H](CN(C)C(=O)Nc2cccc3ccccc23)[C@H](C)CN([C@@H](C)CO)C(=O)c2cc(NS(C)(=O)=O)ccc2O1	5	0	.	.	.
O=C(O)Cn1nc(-c2ccccc2)cc1-c1ccccc1	14	1	-5	3	-11
c1ccc(Cc2nnc(-c3ccccc3)o2)cc1	49*	.	-3	56*	.
Cc1ccccc1NC(=O)c1ccc(NC(=O)c2ccco2)cc1	9	.	.	.	12
Clc1ccc(-c2csc(Nc3ccccc3)[n+]2Cc2ccco2)c(Cl)c1	.	0	-15	43*	89*
O=C(Nc1ccc2c(c1)OCCO2)c1ccccc1F	-30	.	0	5	.
CN1CCCC1CCNc1ccc2c(=O)c3ccccc3oc2c1 (configuration not stated)	32	0	2	19	89*
Cc1cccc(NC(=O)c2cc(-c3cc(C)ccc3O)n[nH]2)c1	12	0	10	?	?
CS(=O)(=O)N1CCc2cc(C(=O)Nc3ccc(Br)cc3)ccc21	48*	0	6	-2	19
O=C(CN1C(=O)NC2(CCCCCC2)C1=O)c1ccc(F)cc1	6	0	-4	4	21
O=C(Nc1cccc(-c2csc(Nc3cccc(C(F)(F)F)c3)n2)c1)c1ccccc1	-3	0	-3	0	-9
C[C@H](CO)N1C[C@H](C)[C@@H](CN(C)S(=O)(=O)c2cccc(F)c2)Oc2ncc(C#CC3CCCC3)cc2C1=O	3	0	.	.	.
COc1ccc(OCc2cc(C(=O)N3CCSCC3)no2)c(Cl)c1	.	0	.	27	?
N#CCC(=O)N/N=C/c1cccc(Oc2ccccc2)c1	.	0	-2	-3	2
O=C(Nc1nccs1)c1ccc(CSc2ccccc2)o1	39	0	.	38*	?
O=C(COC(=O)c1ccc(O)cc1O)Nc1ccc2c(c1)OCCO2	83*	0	-8	-3	92*
CCC(=O)n1nc(-c2ccc(Cl)cc2)nc1SC	71*	.	53*	40*	64
CSc1ccc(CN(C)C(=O)c2cc3ccccc3o2)cc1	57*	0	19	-1	58
O=C(O)CN1C(=O)/C(=C\c2ccc(OC(=O)c3ccco3)cc2)SC1=S	.	0	-3	34*	-1
O=C(CCSCc1ccccc1F)NCCc1ccccc1	5	0	-11	38*	6
C[C@@H]1CN([C@@H](C)CO)C(=O)c2cc(NC(=O)c3ccncc3)ccc2O[C@H]1CN(C)Cc1ccc(C(F)(F)F)cc1	-3	0	.	.	.
Cc1ccc(S(=O)(=O)N(C)C[C@H]2OCCCC[C@H](C)Oc3ccc(NC(=O)Nc4ccc5c(c4)OCO5)cc3C(=O)N([C@H](C)CO)C[C@H]2C)cc1	49*	0	.	.	.
